Assay results from different studies.
Protocols differ between the studies behind these lines.
CYP2C19: Cytochrome P450 2C19 (CYP2C19, Homo sapiens, UniProt P33261)
UGT1A4: UDP-glucuronosyltransferase 1A4 (UGT1A4, Homo sapiens, UniProt P22310)

SMILES | target or system | assay | system | setting | endpoint | result
N=C(N)N1CC=C(c2coc(C(=O)Nc3ccc(C4=CCN(C(=N)N)CC4)c(F)c3)c2)CC1 | NIH3T3 | cell growth or viability, MTS |  | 24 h | CC50 | 68 µM
COC(=O)C1CCN(C(=O)c2ccc(N(CCCO)Cc3cnc4nc(N)nc(N)c4n3)cc2)CC1 | CYP2C19 | enzyme activity, inhibitor, luciferase |  | 10 µM | inhibition | -9.48%
N=C(N)NCc1ccc(NC(=O)C23CCC(C(=O)Nc4ccc(C5=CCN(C(=N)N)CC5)cc4)(CC2)CC3)cc1 | NIH3T3 | cell growth or viability, MTS |  | 24 h | CC50 | 439 µM
COC(=O)C1CCN(C(=O)c2ccc(SCc3cnc4nc(N)nc(N)c4n3)nc2)CC1 | CYP2C19 | enzyme activity, inhibitor, luciferase |  | 10 µM | inhibition | -2.45%
C[C@@H]1C[C@@H](c2ccc(Br)cc2)c2c(cc3ccccn23)C(=O)O1 (racemic) | HFF-1 | cell growth or viability, resazurin |  | 72 h | CC50 | > 100 µM
[11CH3]Oc1cccc(CCc2cc(O)c(=O)[nH]n2)c1 | ATP-dependent translocase ABCB1 (Abcb1a, Mus musculus, UniProt P21447) |  | mouse, brain | 5 min | tracer uptake | 0.43 %ID/g
CCOC(=O)C1CCCN1C(=O)c1ccc(NCc2cnc3nc(N)nc(N)c3n2)cc1 (stereo not shown) | CYP2C19 | enzyme activity, inhibitor, luciferase |  | 10 µM | inhibition | -16.2%
O=C(Nc1c2c(cc3c1CCC3)CCC2)NS(=O)(=O)/C=C/c1nccs1 | CYP2C19 | enzyme activity, inhibitor | human, liver microsomes | 10 µM, pH 7.4 | inhibition | 10.7%
COC(=O)C1CCN(C(=O)c2ccc(N(Cc3ccccc3)Cc3cnc4nc(N)nc(N)c4n3)cc2)CC1 | CYP2C19 | enzyme activity, inhibitor, luciferase |  | 10 µM | inhibition | 107%
C[C@H](O)c1cc(C(=O)N[C@@H](C)Cn2ccc(-c3ccc(C#N)c(Cl)c3)n2)n[nH]1 | UGT1A4 | enzyme activity, inhibitor | human, liver microsomes |  | IC50 | > 100 µM
N=C(N)NCc1ccc(NC(=O)c2ccc(C(=O)Nc3ccc(C4=CCN(C(=N)N)CC4)cn3)cc2)cc1 | NIH3T3 | cell growth or viability, MTS |  | 24 h | CC50 | 544 µM
COc1cc2c3c(n(CCCN4CCOCC4)c(=O)c2cc1OC)-c1cc2c(cc1C3=O)OCO2 |  |  | female beagle dog, plasma | intravenous, 10 mg/m², infusion | Cmax | 75.7 ng/mL
CC(=O)c1cc(C(=O)N[C@@H](C)Cn2ccc(-c3ccc(C#N)c(Cl)c3)n2)[nH]n1 | UGT1A4 | enzyme activity, inhibitor | human, liver microsomes |  | IC50 | > 50 µM
